From ChEMBL document CHEMBL3864121, “Development of ebsulfur analogues as potent antibacterials against methicillin-resistant Staphylococcus aureus” (Bioorg Med Chem, 2016)
In brackets after ≈: the same amount, converted by molar mass.

tested on: Staphylococcus aureus; assay: Antibacterial activity against methicillin-sensitive Staphylococcus aureus ATCC 6538 measured after overnight incubation by broth double-dilution method; assay type: functional; conditions: not given
Summary of the method: (§1)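 MIC by broth double-dilution in liquid Mueller-Hinton medium. Values are reported in µg/mL.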

Compound	MIC [µg/mL]
O=c1c2ccccc2sn1C1CCCCCCC1	2 (≈ 7.65 µM)

tested on: Staphylococcus aureus; assay: Antibacterial activity against methicillin-sensitive Staphylococcus aureus ATCC 25923 measured after overnight incubation by broth double-dilution method; assay type: functional; conditions: not given; summary of the method: as §1

Compound	MIC [µg/mL]
C#Cc1ccc(-n2sc3ccccc3c2=O)cc1	3.9 (≈ 15.5 µM)
O=c1c2ccccc2sn1C1CCCCCCC1	> 125

tested on: Staphylococcus aureus; assay: Antibacterial activity against methicillin-sensitive Staphylococcus aureus ATCC 29213 measured after overnight incubation by broth double-dilution method; assay type: functional; conditions: not given; summary of the method: as §1

Compound	MIC [µg/mL]
C#Cc1ccc(-n2sc3ccccc3c2=O)cc1	1 (≈ 3.98 µM)
O=c1c2ccccc2sn1C1CCCCCCC1	2 (≈ 7.65 µM)

tested on: Staphylococcus aureus; assay: Antibacterial activity against methicillin-resistant Staphylococcus aureus ATCC 33591 measured after overnight incubation by broth double-dilution method; assay type: functional; conditions: not given; summary of the method: as §1

Compound	MIC [µg/mL]
C#Cc1ccc(-n2sc3ccccc3c2=O)cc1	1 (≈ 3.98 µM)
O=c1c2ccccc2sn1C1CCCCCCC1	> 125

tested on: Staphylococcus aureus; assay: Antibacterial activity against methicillin-resistant Staphylococcus aureus 1 measured after overnight incubation by broth double-dilution method; assay type: functional; conditions: not given; summary of the method: as §1

Compound	MIC [µg/mL]
C#Cc1ccc(-n2sc3ccccc3c2=O)cc1	3.9 (≈ 15.5 µM)
O=c1c2ccccc2sn1C1CCCCCCC1	3.9 (≈ 14.9 µM)

tested on: Staphylococcus aureus; assay: Antibacterial activity against methicillin-resistant Staphylococcus aureus 2 measured after overnight incubation by broth double-dilution method; assay type: functional; conditions: not given; summary of the method: as §1

Compound	MIC [µg/mL]
C#Cc1ccc(-n2sc3ccccc3c2=O)cc1	2 (≈ 7.96 µM)
O=c1c2ccccc2sn1C1CCCCCCC1	3.9 (≈ 14.9 µM)

tested on: Staphylococcus aureus; assay: Antibacterial activity against methicillin-resistant Staphylococcus aureus BRS3 measured after overnight incubation by broth double-dilution method; assay type: functional; conditions: not given; summary of the method: as §1

Compound	MIC [µg/mL]
O=c1c2ccccc2sn1C1CCCCCCC1	3.9 (≈ 14.9 µM)

tested on: Staphylococcus aureus; assay: Antibacterial activity against methicillin-resistant Staphylococcus aureus C1 measured after overnight incubation by broth double-dilution method; assay type: functional; conditions: not given; summary of the method: as §1

Compound	MIC [µg/mL]
C#Cc1ccc(-n2sc3ccccc3c2=O)cc1	2 (≈ 7.96 µM)
O=c1c2ccccc2sn1C1CCCCCCC1	3.9 (≈ 14.9 µM)

tested on: Staphylococcus aureus; assay: Antibacterial activity against methicillin-resistant Staphylococcus aureus C2 measured after overnight incubation by broth double-dilution method; assay type: functional; conditions: not given; summary of the method: as §1

Compound	MIC [µg/mL]
C#Cc1ccc(-n2sc3ccccc3c2=O)cc1	2 (≈ 7.96 µM)
O=c1c2ccccc2sn1C1CCCCCCC1	3.9 (≈ 14.9 µM)

tested on: Staphylococcus aureus; assay: Antibacterial activity against methicillin-resistant Staphylococcus aureus C7 measured after overnight incubation by broth double-dilution method; assay type: functional; conditions: not given; summary of the method: as §1

Compound	MIC [µg/mL]
C#Cc1ccc(-n2sc3ccccc3c2=O)cc1	2 (≈ 7.96 µM)
O=c1c2ccccc2sn1C1CCCCCCC1	3.9 (≈ 14.9 µM)

tested on: Staphylococcus aureus; assay: Antibacterial activity against methicillin-resistant Staphylococcus aureus C14 measured after overnight incubation by broth double-dilution method; assay type: functional; conditions: not given; summary of the method: as §1

Compound	MIC [µg/mL]
O=c1c2ccccc2sn1C1CCCCCCC1	2 (≈ 7.65 µM)

tested on: Staphylococcus aureus; assay: Antibacterial activity against methicillin-resistant Staphylococcus aureus C16 measured after overnight incubation by broth double-dilution method; assay type: functional; conditions: not given; summary of the method: as §1

Compound	MIC [µg/mL]
O=c1c2ccccc2sn1C1CCCCCCC1	3.9 (≈ 14.9 µM)

tested on: Staphylococcus aureus; assay: Antibacterial activity against methicillin-resistant Staphylococcus aureus C19 measured after overnight incubation by broth double-dilution method; assay type: functional; conditions: not given; summary of the method: as §1

Compound	MIC [µg/mL]
C#Cc1ccc(-n2sc3ccccc3c2=O)cc1	2 (≈ 7.96 µM)
O=c1c2ccccc2sn1C1CCCCCCC1	2 (≈ 7.65 µM)

tested on: Staphylococcus aureus; assay: Antibacterial activity against methicillin-resistant Staphylococcus aureus G1 measured after overnight incubation by broth double-dilution method; assay type: functional; conditions: not given; summary of the method: as §1

Compound	MIC [µg/mL]
C#Cc1ccc(-n2sc3ccccc3c2=O)cc1	2 (≈ 7.96 µM)
O=c1c2ccccc2sn1C1CCCCCCC1	1 (≈ 3.83 µM)

tested on: Staphylococcus aureus; assay: Antibacterial activity against methicillin-resistant Staphylococcus aureus G6 measured after overnight incubation by broth double-dilution method; assay type: functional; conditions: not given; summary of the method: as §1

Compound	MIC [µg/mL]
O=c1c2ccccc2sn1C1CCCCCCC1	2 (≈ 7.65 µM)

tested on: Staphylococcus aureus; assay: Antibacterial activity against methicillin-resistant Staphylococcus aureus G12 measured after overnight incubation by broth double-dilution method; assay type: functional; conditions: not given; summary of the method: as §1

Compound	MIC [µg/mL]
C#Cc1ccc(-n2sc3ccccc3c2=O)cc1	3.9 (≈ 15.5 µM)
O=c1c2ccccc2sn1C1CCCCCCC1	2 (≈ 7.65 µM)

tested on: Staphylococcus aureus; assay: Antibacterial activity against methicillin-resistant Staphylococcus aureus G14 measured after overnight incubation by broth double-dilution method; assay type: functional; conditions: not given; summary of the method: as §1

Compound	MIC [µg/mL]
C#Cc1ccc(-n2sc3ccccc3c2=O)cc1	3.9 (≈ 15.5 µM)
O=c1c2ccccc2sn1C1CCCCCCC1	3.9 (≈ 14.9 µM)

tested on: Staphylococcus aureus; assay: Antibacterial activity against methicillin-resistant Staphylococcus aureus NRS4 measured after overnight incubation by broth double-dilution method; assay type: functional; conditions: not given; summary of the method: as §1

Compound	MIC [µg/mL]
O=c1c2ccccc2sn1C1CCCCCCC1	0.5 (≈ 1.91 µM)

tested on: Staphylococcus aureus; assay: Antibacterial activity against methicillin-resistant Staphylococcus aureus NRS51 measured after overnight incubation by broth double-dilution method; assay type: functional; conditions: not given; summary of the method: as §1

Compound	MIC [µg/mL]
C#Cc1ccc(-n2sc3ccccc3c2=O)cc1	3.9 (≈ 15.5 µM)
O=c1c2ccccc2sn1C1CCCCCCC1	2 (≈ 7.65 µM)

tested on: Staphylococcus aureus; assay: Antibacterial activity against methicillin-resistant Staphylococcus aureus NRS77 measured after overnight incubation by broth double-dilution method; assay type: functional; conditions: not given; summary of the method: as §1

Compound	MIC [µg/mL]
C#Cc1ccc(-n2sc3ccccc3c2=O)cc1	3.9 (≈ 15.5 µM)
O=c1c2ccccc2sn1C1CCCCCCC1	2 (≈ 7.65 µM)

tested on: Staphylococcus aureus; assay: Antibacterial activity against methicillin-resistant Staphylococcus aureus S14 measured after overnight incubation by broth double-dilution method; assay type: functional; conditions: not given; summary of the method: as §1

Compound	MIC [µg/mL]
C#Cc1ccc(-n2sc3ccccc3c2=O)cc1	0.5 (≈ 1.99 µM)
O=c1c2ccccc2sn1C1CCCCCCC1	1 (≈ 3.83 µM)

tested on: Staphylococcus aureus; assay: Antibacterial activity against methicillin-resistant Staphylococcus aureus S17 measured after overnight incubation by broth double-dilution method; assay type: functional; conditions: not given; summary of the method: as §1

Compound	MIC [µg/mL]
C#Cc1ccc(-n2sc3ccccc3c2=O)cc1	3.9 (≈ 15.5 µM)
O=c1c2ccccc2sn1C1CCCCCCC1	2 (≈ 7.65 µM)

tested on: Staphylococcus aureus; assay: Antibacterial activity against methicillin-resistant Staphylococcus aureus S22 measured after overnight incubation by broth double-dilution method; assay type: functional; conditions: not given; summary of the method: as §1

Compound	MIC [µg/mL]
C#Cc1ccc(-n2sc3ccccc3c2=O)cc1	2 (≈ 7.96 µM)
O=c1c2ccccc2sn1C1CCCCCCC1	7.8 (≈ 29.8 µM)

tested on: Staphylococcus aureus; assay: Antibacterial activity against methicillin-resistant Staphylococcus aureus S24 measured after overnight incubation by broth double-dilution method; assay type: functional; conditions: not given; summary of the method: as §1

Compound	MIC [µg/mL]
C#Cc1ccc(-n2sc3ccccc3c2=O)cc1	2 (≈ 7.96 µM)
O=c1c2ccccc2sn1C1CCCCCCC1	3.9 (≈ 14.9 µM)

tested on: Staphylococcus aureus; assay: Antibacterial activity against methicillin-resistant Staphylococcus aureus USA100 measured after overnight incubation by broth double-dilution method; assay type: functional; conditions: not given; summary of the method: as §1

Compound	MIC [µg/mL]
C#Cc1ccc(-n2sc3ccccc3c2=O)cc1	2 (≈ 7.96 µM)
O=c1c2ccccc2sn1C1CCCCCCC1	7.8 (≈ 29.8 µM)

tested on: Staphylococcus aureus; assay: Antibacterial activity against methicillin-resistant Staphylococcus aureus USA200 measured after overnight incubation by broth double-dilution method; assay type: functional; conditions: not given; summary of the method: as §1

Compound	MIC [µg/mL]
C#Cc1ccc(-n2sc3ccccc3c2=O)cc1	3.9 (≈ 15.5 µM)
O=c1c2ccccc2sn1C1CCCCCCC1	7.8 (≈ 29.8 µM)

tested on: Staphylococcus aureus; assay: Antibacterial activity against methicillin-resistant Staphylococcus aureus USA300 measured after overnight incubation by broth double-dilution method; assay type: functional; conditions: not given; summary of the method: as §1

Compound	MIC [µg/mL]
C#Cc1ccc(-n2sc3ccccc3c2=O)cc1	3.9 (≈ 15.5 µM)
O=c1c2ccccc2sn1C1CCCCCCC1	7.8 (≈ 29.8 µM)

tested on: Staphylococcus aureus; assay: Antibacterial activity against methicillin-resistant Staphylococcus aureus USA600 measured after overnight incubation by broth double-dilution method; assay type: functional; conditions: not given; summary of the method: as §1

Compound	MIC [µg/mL]
O=c1c2ccccc2sn1C1CCCCCCC1	7.8 (≈ 29.8 µM)

tested on: Staphylococcus epidermidis; assay: Antibacterial activity against Staphylococcus epidermidis ATCC 35984 measured after overnight incubation by broth double-dilution method; assay type: functional; conditions: RP62A
Summary of the method: (§2)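 MIC by broth double-dilution in Mueller-Hinton medium. Re-testing at the time-kill inoculum used 1×10^6 CFU/mL.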

Compound	MIC [µg/mL]
C#Cc1ccc(-n2sc3ccccc3c2=O)cc1	2 (≈ 7.96 µM)
O=c1c2ccccc2sn1C1CCCCCCC1	3.9 (≈ 14.9 µM)

tested on: Enterococcus faecalis; assay: Antibacterial activity against Enterococcus faecalis ATCC 29212 measured after overnight incubation by broth double-dilution method; assay type: functional; conditions: not given; summary of the method: as §2

Compound	MIC [µg/mL]
O=c1c2ccccc2sn1C1CCCCCCC1	15.6 (≈ 59.7 µM)

tested on: Enterococcus faecalis; assay: Antibacterial activity against Enterococcus faecalis ATCC 49533 measured after overnight incubation by broth double-dilution method; assay type: functional; conditions: not given; summary of the method: as §2

Compound	MIC [µg/mL]
C#Cc1ccc(-n2sc3ccccc3c2=O)cc1	< 125
O=c1c2ccccc2sn1C1CCCCCCC1	15.6 (≈ 59.7 µM)

tested on: Enterococcus faecium; assay: Antibacterial activity against Enterococcus faecium BM4105-RF measured after overnight incubation by broth double-dilution method; assay type: functional; conditions: not given; summary of the method: as §1

Compound	MIC [µg/mL]
C#Cc1ccc(-n2sc3ccccc3c2=O)cc1	7.8 (≈ 31 µM)
O=c1c2ccccc2sn1C1CCCCCCC1	15.6 (≈ 59.7 µM)

tested on: Enterococcus; assay: Antibacterial activity against Vancomycin-resistant Enterococcus measured after overnight incubation by broth double-dilution method; assay type: functional; conditions: not given; summary of the method: as §1

Compound	MIC [µg/mL]
C#Cc1ccc(-n2sc3ccccc3c2=O)cc1	2 (≈ 7.96 µM)
O=c1c2ccccc2sn1C1CCCCCCC1	1 (≈ 3.83 µM)

tested on: Listeria monocytogenes; assay: Antibacterial activity against Listeria monocytogenes ATCC 19115 measured after overnight incubation by broth double-dilution method; assay type: functional; conditions: not given; summary of the method: as §2

Compound	MIC [µg/mL]
C#Cc1ccc(-n2sc3ccccc3c2=O)cc1	3.9 (≈ 15.5 µM)
O=c1c2ccccc2sn1C1CCCCCCC1	> 125

tested on: Mycolicibacterium smegmatis; assay: Antibacterial activity against Mycobacterium smegmatis MC2-155 measured after overnight incubation by broth double-dilution method; assay type: functional; conditions: str. MC2 155; summary of the method: as §1

Compound	MIC [µg/mL]
C#Cc1ccc(-n2sc3ccccc3c2=O)cc1	3.9 (≈ 15.5 µM)
O=c1c2ccccc2sn1C1CCCCCCC1	3.9 (≈ 14.9 µM)
